Data published in ChEMBL document CHEMBL4000159, “Bartolosides E-K from a Marine Coccoid Cyanobacterium” (J Nat Prod, 2016).

Experiments:
Type in all cases: functional, cell-based
[1] = test system: T47D; assay: Cytotoxicity against human T47D cells assessed as decrease in cell viability after 48 hrs by MTT assay
How it was run: (§1)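 Cells grown in DMEM Glutamax with 10% FBS, 2.5 μg/mL fungizone, 100 IU/mL penicillin and 100 μg/mL streptomycin. Seeded at 3.3 × 10^4 cells/mL and left 24 h (37 °C, 5% CO2) to adhere. Pure compounds added as dilutions from 50 to 0.003 μg/mL for 48 h. MTT 0.5 mg/mL for 3 h, formazan dissolved in DMSO, absorbance read at 550 nm. Triplicates averaged; IC50 taken from dose–response curves.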

[2] = test system: MG-63; assay: Cytotoxicity against human MG63 cells assessed as decrease in cell viability after 48 hrs by MTT assay; settings: MG-63, 48 h; how it was run: as §1
[3] = test system: RKO; assay: Cytotoxicity against human RKO cells assessed as decrease in cell viability after 48 hrs by MTT assay; how it was run: as §1

| SMILES | IC50 [1] [µM] | IC50 [2] [µM] | IC50 [3] [µM] |
| --- | --- | --- | --- |
| CCCCCCC(Cl)CCCCCc1c(O)cc(CCCCCCC(Cl)CCCC)cc1O[C@@H]1OC[C@@H](O)[C@H](O)[C@H]1O (some centres undefined) | 22 | 39 | 40 |
| CCCCCCCCCC(Cl)CCCCCc1cc(O)c(CCCCCC(Cl)CCCCCC)c(O[C@@H]2OC[C@@H](O)[C@H](O)[C@H]2O)c1 (some centres undefined) | > 10 | > 10 | > 10 |
| CCCCCCC(Cl)CCCCCc1cc(O)c(CCCCCC(Cl)CCCCCC)c(O[C@@H]2OC[C@@H](O)[C@H](O)[C@H]2O)c1 (some centres undefined) | > 10 | > 10 | > 10 |
| CCCCCCCC(Cl)(Cl)CCCCCc1cc(O)c(CCCCCC(Cl)CCCCCC)c(O[C@@H]2OC[C@@H](O)[C@H](O)[C@H]2O)c1 (some centres undefined) | 59.8 | > 10 | > 10 |
| CCCCCCCC(Cl)CCCCCc1cc(O)c(CCCCCC(Cl)CCCCCC)c(O[C@@H]2OC[C@@H](O)[C@H](O)[C@H]2O)c1 (some centres undefined) | 23 | 22 | 40 |
| CCCCCCCCC(Cl)CCCCCc1cc(O)c(CCCCCC(Cl)CCCCCC)c(O[C@@H]2OC[C@@H](O)[C@H](O)[C@H]2O)c1 (some centres undefined) | > 10 | > 10 | > 10 |
| CCCCCCCCCCCCCc1cc(O)c(CCCCCC(Cl)CCCCCC)c(O[C@@H]2OC[C@@H](O)[C@H](O)[C@H]2O)c1 (some centres undefined) | > 10 | > 10 | > 10 |
| CCCCCCCCCCCc1cc(O)c(CCCCCC(Cl)CCCCCC)c(O[C@@H]2OC[C@@H](O)[C@H](O)[C@H]2O)c1 (some centres undefined) | > 10 | > 10 | > 10 |
